Structures are written as SMILES. pIC50: −log10 of the molar value. Activity calls are given as the source filed them. No cut-off for these calls is given here.

Test [1] deals with MCF7. The experiment in a line: Inhibition of HSP90 in human MCF7 cells assessed as decrease in ERalpha level at 100 uM after 16 hrs by Western blot analysis. Format: cell-based. In a few lines: (§1)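 Treated MCF-7 cell lysates were immunoblotted using the primary antibodies ERα (HC20) and Raf-1 (C12), with detection by a peroxidase-labelled secondary antibody. The control lysate came from DMSO-exposed cells. A nonspecific band served as the loading control.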
Background: A western blot detects proteins with antibodies after separation by electrophoresis.

The subject of test [2] is MELN. The experiment in a line: Effect on estradiol-induced transcription in human MELN cells assessed as increase in luciferase activity at 200 uM after 18 hrs relative to control. Type of test: functional, cell-based. The procedure, abridged: (§2)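 MELN breast cancer cells were treated for 18 h with the compounds, with or without 0.1 nM estradiol. Luciferase activity was measured and expressed as fold induction relative to untreated control cells.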

For test [3], the system named is MCF7. In words: Inhibition of HSP90 in human MCF7 cells assessed as decrease in Raf-1 level at 100 uM after 16 hrs by Western blot analysis. Format: cell-based. The procedure, abridged: as §1
In test [4] the test system is MCF7. In words: Reversal of inhibition of HSP90 in human MCF7 cells assessed as decrease in ERalpha level at 100 uM after 16 hrs in presence of MG132 by Western blot analysis. Format: cell-based.
Test [5] has as its system MELN. In words: Effect on estradiol-induced transcription in human MELN cells assessed as inhibition of luciferase activity at 200 uM after 18 hrs relative to control. Type of test: functional, cell-based. In a few lines:
as §2

Test [6] concerns MCF7. In words: Antiproliferative activity against human MCF7 cells after 72 hrs by MTT assay. Format: functional, cell-based. The settings on record: MCF7, 72 h. In a few lines: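 MCF-7 cells were seeded at 5000 cells/well and, after 24 h, exposed to serial dilutions for 72 h. Survival was read by MTT. IC50 is the concentration giving 50% growth inhibition versus vehicle-treated cells. Values are the means of three experiments run in sextuplicate, with standard deviation.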
On the technique in general: Tetrazolium assays rely on reduction of a dye to a coloured formazan, in cell work by metabolically active cells.

The test system of test [7] is MCF7. The experiment in a line: Inhibition of HSP90 in human MCF7 cells assessed as decrease in progesterone receptor B level. Format: cell-based. The procedure, abridged:
(§3)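 MCF-7 cells were exposed to increasing concentrations, and lysates were immunoblotted for PRA and PRB with a PR (Ab-8) primary antibody and a peroxidase-labelled secondary antibody. The control was a DMSO-exposed lysate. A nonspecific band served as the constant loading reference.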

The test system of test [8] is MCF7. In words: Inhibition of HSP90 in human MCF7 cells assessed as decrease in progesterone receptor A level. Format: cell-based. In a few lines: as §3

Regarding `CC1(C)C=Cc2cc(C(=O)Nc3c(O)c4ccccc4oc3=O)ccc2O1`, the result in the test with MCF7 [1] and in the test with MCF7 [3] was inactive. The outcome with MELN [2] was Active.

As for `CCCCCCCCCCCCC(=O)Nc1c(-c2cc(OC)c(OC)c(OC)c2)c2ccccc2oc1=O`, the outcome in the test with MCF7 [1] and with MCF7 [3] was inactive.

For the compound `CC1(C)CCc2cc(C(=O)Nc3c(O)c4ccccc4oc3=O)ccc2O1`, the result in the test on MCF7 [4], in the test on MCF7 [1] and in the test with MCF7 [3] was Active.

As to `CCCC(=O)Nc1c(OS(=O)(=O)c2ccc(C)cc2)c2ccccc2oc1=O`, the outcome with MCF7 [4], in the test on MCF7 [1], with MELN [5] and in the test on MCF7 [3] was Active. Further, in the test on MCF7 [6], the pIC50 (as a rule, the negative decadic logarithm of the IC50, by convention in mol/L) is 4.12.

On to `COc1ccc(-c2c(NC(=O)c3ccc(OC)cc3OC)c(=O)oc3ccccc23)cc1`, for which the outcome in the test with MCF7 [1] and with MCF7 [3] was inactive.

On to `CCCC(=O)Nc1c(-c2cc(OC)c(OC)c(OC)c2)c2ccccc2oc1=O`, for which the result in the test on MCF7 [1] and in the test with MCF7 [3] was inactive.

Regarding `CCCCCCCCCCCCC(=O)Nc1c(OS(=O)(=O)c2ccc(C)cc2)c2ccccc2oc1=O`, the result with MCF7 [4], in the test on MCF7 [1], with MELN [5] and in the test with MCF7 [3] was Active. The compound further had a pIC50 in the test on MCF7 [6] of 4.30.

As to `CCCCCCCCCCCCC(=O)Nc1c(-c2ccc(OC)cc2)c2ccccc2oc1=O`, the outcome with MCF7 [4], with MCF7 [1] and with MCF7 [3] was Active.

On to `COc1cccc(OC)c1C(=O)Nc1c(O)c2ccccc2oc1=O`, for which the outcome in the test on MCF7 [4], with MCF7 [1] and in the test with MCF7 [3] was Active.

Regarding `CCCCCCCCCCCCC(=O)Nc1c(-c2ccc(Cl)cc2)c2ccccc2oc1=O`, the result with MCF7 [1] and with MCF7 [3] was inactive.

Turning to `Cc1ccc(S(=O)(=O)Oc2c(NC(=O)C3=Cc4ccccc4OC3)c(=O)oc3ccccc23)cc1`, the result in the test on MCF7 [4], with MCF7 [1], in the test on MELN [5] and with MCF7 [3] was Active. For the same compound, the negative-log IC50 (pIC50) with MCF7 [6] is 4.15.

Regarding `COc1cc(C(=O)Nc2c(OS(=O)(=O)c3ccc(C)cc3)c3ccccc3oc2=O)cc(OC)c1OC`, the result with MCF7 [4], in the test with MCF7 [1] and in the test on MELN [5] was Active. This compound showed a pIC50 in the test with MCF7 [6] of 4.40. For the same compound, the outcome in the test on MCF7 [3] was inactive.

Consider `COc1ccc(-c2c(NC(=O)c3cc(OC)c(OC)c(OC)c3)c(=O)oc3ccccc23)cc1`, for which the outcome in the test with MCF7 [1] and in the test on MCF7 [3] was inactive.

In the case of `COc1ccccc1CC(=O)Nc1c(O)c2ccccc2oc1=O`, the outcome in the test with MCF7 [4], in the test with MCF7 [1] and with MCF7 [3] was Active.

Regarding `CCCC(=O)Nc1c(O)c2ccccc2oc1=O`, the outcome in the test on MCF7 [1] and in the test with MCF7 [3] was inactive. Also, the outcome in the test on MELN [5] was Active.

Regarding `COc1ccccc1CC(=O)Nc1c(OS(=O)(=O)c2ccc(C)cc2)c2ccccc2oc1=O`, in the test with MELN [5], the outcome was Active.

As for `CC(=O)Nc1c(O)c2ccccc2oc1=O`, the outcome in the test on MCF7 [4], with MCF7 [1] and in the test with MCF7 [3] was Active.

As for `Cc1ccc(S(=O)(=O)Oc2c(NC(=O)c3ccc4c(c3)C=CC(C)(C)O4)c(=O)oc3ccccc23)cc1`, the result with MCF7 [4], with MCF7 [1], in the test on MELN [5], with MCF7 [7], in the test on MCF7 [8] and in the test on MCF7 [3] was Active. The same compound showed a pIC50 with MCF7 [6] of 4.46.

For the compound `COc1ccc2cc(C(=O)Nc3c(O)c4ccccc4oc3=O)c(=O)oc2c1`, the outcome with MCF7 [4], in the test with MCF7 [1] and in the test on MCF7 [3] was Active.

The values above are taken from ChEMBL document CHEMBL1142362, “Synthesis and biological activity of simplified denoviose-coumarins related to novobiocin as potent inhibitors of heat-shock protein 90 (hsp90)” (Bioorg Med Chem Lett, 2008).
